Experimental data: ChEMBL document CHEMBL3632582, “Aspertetranones A-D, Putative Meroterpenoids from the Marine Algal-Associated Fungus Aspergillus sp. ZL0-1b14” (J Nat Prod, 2015)
Activity calls are given as the source filed them. No cut-off for these calls is given here.

Columns and labels:
[1] = test system: RAW264.7; assay: Antiinflammatory activity in mouse RAW264.7 cells assessed as inhibition of LPS-induced IL-6 production preincubated 2 hrs before LPS stimulation measured after 22 hrs by ELISA; type: functional, cell-based
Outline: (§1)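 RAW 264.7 macrophages were pretreated for 2 h with compound across 0–80 μM, with hydrocortisone (20 μM) as control. LPS was then added for a further 22 h. IL-6 or IL-1β in the culture medium was quantified by ELISA.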

[2] = test system: RAW264.7; assay: Antiinflammatory activity in mouse RAW264.7 cells assessed as inhibition of LPS-induced TNFalpha production at 33.3 uM preincubated 2 hrs before LPS stimulation measured after 22 hrs by ELISA; type: functional
[3] = test system: RAW264.7; assay: Antiinflammatory activity in mouse RAW264.7 cells assessed as inhibition of LPS-induced IL-1beta production preincubated 2 hrs before LPS stimulation measured after 22 hrs by ELISA; type: functional, cell-based; outline: as §1
[4] = test system: RAW264.7; assay: Cytotoxicity against mouse RAW264.7 cells assessed as cell viability at 10 to 100 uM after 24 hrs by MTS assay; type: cell-based; settings: raw264.7, 24 h
Outline: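 RAW264.7 cells were seeded at 2 × 10^6 cells per well and grown to 80% confluency. They were then exposed to compound over a 10–100 μM gradient for 24 h, and viability was read colorimetrically by MTS.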

[5] = test system: RAW264.7; assay: Antiinflammatory activity in mouse RAW264.7 cells assessed as inhibition of LPS-induced nitric oxide production at 33.3 uM preincubated 2 hrs before LPS stimulation measured after 22 hrs; type: functional
[6] = test system: RAW264.7; assay: Antiinflammatory activity in mouse RAW264.7 cells assessed as inhibition of LPS-induced IL-6 production at 40 uM preincubated 2 hrs before LPS stimulation measured after 22 hrs by ELISA; type: functional; outline: as §1
[7] = test system: RAW264.7; assay: Antiinflammatory activity in mouse RAW264.7 cells assessed as inhibition of LPS-induced IL-1beta production at 40 uM preincubated 2 hrs before LPS stimulation measured after 22 hrs by ELISA; type: functional; outline: as §1

SMILES | inhibition [1] | inhibition at 33.3 µM [2] | inhibition [3] | Activity [4] | inhibition at 33.3 µM [5] | inhibition at 40 µM [6] | inhibition at 40 µM [7]
Cc1oc(=O)c2c(c1C)O[C@@]1(C)[C@H](C2)[C@@H](C)[C@]2(O)CC(=O)C(C)(C)C(=O)[C@@]2(O)[C@H]1O | inactive | < 35% | inactive | Non-toxic | < 35% |  | 
Cc1cc2c(c(=O)o1)C(=O)[C@@H]1[C@@H](C)[C@]3(O)CC(=O)C(C)(C)C(=O)[C@@]3(O)[C@@H](O)[C@@]1(C)O2 | inactive | < 35% | inactive | Non-toxic | < 35% |  | 
Cc1oc(=O)c2c(c1C)O[C@@]1(C)[C@@H]([C@@H](C)[C@]3(O)CC(=O)C(C)(C)C(=O)[C@@]3(O)[C@H]1O)[C@H]2O | Dose-dependent effect | < 35% | Dose-dependent effect | Non-toxic | < 35% | 69% | 47%
Cc1oc(=O)c2c(c1C)O[C@@]1(C)[C@H](C2=O)[C@@H](C)[C@]2(O)CC(=O)C(C)(C)C(=O)[C@@]2(O)[C@H]1O | Dose-dependent effect | < 35% | Dose-dependent effect | Non-toxic | < 35% | 43% | 42%
